According to ChEMBL document CHEMBL1153588, “DNA sequence selectivity of hairpin polyamide turn units” (Bioorg Med Chem Lett, 2009):

What was measured:
Assay type in all cases: nucleic-acid assay
Nucleic Acid [1] = test: Binding affinity to 11mer DNA duplex 5'-CTATGGTAGAC-3' assessed as change in melting temperature by spectroscopic analysis
Summary of the method: (§1)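 Duplex melting temperatures were measured on a spectrophotometer with a thermo-controlled cell holder in 10 mM sodium cacodylate buffer.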

Nucleic Acid [2] = test: Binding affinity to 5'-ATGGTT-3' in Escherichia coli pCDMF6 by DNase1 foot-printing titration method
Summary of the method: (§2)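 The plasmid target was built by ligating an annealed synthetic oligonucleotide pair carrying the tandem match sites. A primer was 5'-end-labelled with ³²P, and binding was measured by DNase I footprinting titrations.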

Nucleic Acid [3] = test: Binding affinity to 5'-ATGGTA-3' in Escherichia coli pCDMF6 by DNase1 foot-printing titration method; summary of the method: as §2
Nucleic Acid [4] = test: Binding affinity to 5'-ATGGTTC-3' in Escherichia coli pCDMF6 by DNase1 foot-printing titration method; summary of the method: as §2
Nucleic Acid [5] = test: Binding affinity to 5'-ATGGTG-3' in Escherichia coli pCDMF6 by DNase1 foot-printing titration method; summary of the method: as §2
Nucleic Acid [6] = test: Binding affinity to 11mer DNA duplex 5'-CTCTGGCACAC-3' assessed as change in melting temperature by spectroscopic analysis; summary of the method: as §1
Nucleic Acid [7] = test: Binding affinity to 11mer DNA duplex 5'-CTCTGTTACCA-3' assessed as change in melting temperature by spectroscopic analysis; summary of the method: as §1
Nucleic Acid [8] = test: Binding affinity to 11mer DNA duplex 5'-CTATGTTACCA-3' assessed as change in melting temperature by spectroscopic analysis; summary of the method: as §1

Row | SMILES | ΔTm (Nucleic Acid [1]) [°C] | Ka (Nucleic Acid [2]) | Ka (Nucleic Acid [3]) | Ka (Nucleic Acid [4]) [×10⁷ /M] | Ka (Nucleic Acid [5]) [×10⁷ /M] | further results
1 | CN(C)CCCNC(=O)CCNC(=O)c1cc(NC(=O)c2cc(NC(=O)c3cc(NC(=O)[C@@H](O)CCNC(=O)c4cc(NC(=O)c5nc(NC(=O)c6nccn6C)cn5C)cn4C)cn3C)cn2C)cn1C | 5.8 |  |  |  |  | 
2 | CN(C)CCCNC(=O)CCNC(=O)c1cc(NC(=O)c2cc(NC(=O)c3cc(NC(=O)[C@@H](F)CCNC(=O)c4cc(NC(=O)c5nc(NC(=O)c6nccn6C)cn5C)cn4C)cn3C)cn2C)cn1C | 7.9 |  |  |  |  | 
3 | CN(C)CCCNC(=O)CCNC(=O)c1cc(NC(=O)c2cc(NC(=O)c3nc(NC(=O)[C@H](N)CCNC(=O)c4cc(NC(=O)c5nc(NC(=O)c6nccn6C)cn5C)cn4C)cn3C)cn2C)cn1C |  |  |  |  |  | ΔTm (Nucleic Acid [6]): 8.3 °C
4 | CN(C)CCCNC(=O)CCNC(=O)c1cc(NC(=O)c2cc(NC(=O)c3nc(NC(=O)C[C@@H](N)CNC(=O)c4cc(NC(=O)c5nc(NC(=O)c6nccn6C)cn5C)cn4C)cn3C)cn2C)cn1C |  |  |  |  |  | ΔTm (Nucleic Acid [6]): 6.7 °C
5 | CN(C)CCCNC(=O)CCNC(=O)c1cc(NC(=O)c2cc(NC(=O)c3cc(NC(=O)C[C@@H](N)CNC(=O)c4cc(NC(=O)c5cc(NC(=O)c6nccn6C)cn5C)cn4C)cn3C)cn2C)cn1C |  |  |  |  |  | ΔTm (Nucleic Acid [7]): 13 °C; ΔTm (Nucleic Acid [8]): 18 °C
6 | CN(C)CCCNC(=O)CCNC(=O)c1cc(NC(=O)c2cc(NC(=O)c3nc(NC(=O)C[C@H](N)CNC(=O)c4cc(NC(=O)c5nc(NC(=O)c6nccn6C)cn5C)cn4C)cn3C)cn2C)cn1C |  |  |  |  |  | ΔTm (Nucleic Acid [6]): 6 °C
7 | CN(C)CCCNC(=O)CCNC(=O)c1cc(NC(=O)c2cc(NC(=O)c3cc(NC(=O)C[C@H](N)CNC(=O)c4cc(NC(=O)c5cc(NC(=O)c6nccn6C)cn5C)cn4C)cn3C)cn2C)cn1C |  |  |  |  |  | ΔTm (Nucleic Acid [7]): 11.6 °C; ΔTm (Nucleic Acid [8]): 17 °C
8 | CN(C)CCCNC(=O)CCNC(=O)c1cc(NC(=O)c2cc(NC(=O)c3cc(NC(=O)[C@H](N)CCNC(=O)c4cc(NC(=O)c5cc(NC(=O)c6nccn6C)cn5C)cn4C)cn3C)cn2C)cn1C |  |  |  |  |  | ΔTm (Nucleic Acid [7]): 10.9 °C; ΔTm (Nucleic Acid [8]): 15.9 °C
9 | CN(C)CCCNC(=O)CCNC(=O)c1cc(NC(=O)c2cc(NC(=O)c3cc(NC(=O)[C@H](N)CCNC(=O)c4cc(NC(=O)c5nc(NC(=O)c6nccn6C)cn5C)cn4C)cn3C)cn2C)cn1C | 14.7 | 1.6 ×10⁹ /M | 1.7 ×10⁹ /M | 3.9 | < 1 | 
10 | CN(C)CCCNC(=O)CCNC(=O)c1cc(NC(=O)c2cc(NC(=O)c3cc(NC(=O)[C@H](F)CCNC(=O)c4cc(NC(=O)c5nc(NC(=O)c6nccn6C)cn5C)cn4C)cn3C)cn2C)cn1C | 8.3 |  |  |  |  | 

Further lines, with some results ahead:

Row | ΔTm (Nucleic Acid [1]) [°C] | Ka (Nucleic Acid [2]) | Ka (Nucleic Acid [3]) | Ka (Nucleic Acid [4]) [×10⁷ /M] | Ka (Nucleic Acid [5]) [×10⁷ /M] | SMILES | further results
11 | 14.7 | 1.1 ×10⁹ /M | 1.3 ×10⁹ /M | 6 | < 1 | CN(C)CCCNC(=O)CCNC(=O)c1cc(NC(=O)c2cc(NC(=O)c3cc(NC(=O)C[C@H](N)CNC(=O)c4cc(NC(=O)c5nc(NC(=O)c6nccn6C)cn5C)cn4C)cn3C)cn2C)cn1C | 
12 | 10.1 | 3.2 ×10⁸ /M | 2.1 ×10⁸ /M | < 1 | < 1 | CC(=O)N[C@H](CCNC(=O)c1cc(NC(=O)c2nc(NC(=O)c3nccn3C)cn2C)cn1C)C(=O)Nc1cc(C(=O)Nc2cc(C(=O)Nc3cc(C(=O)NCCC(=O)NCCCN(C)C)n(C)c3)n(C)c2)n(C)c1 | 
13 | 12.2 | 2 ×10⁹ /M | 5.2 ×10⁹ /M | 8.9 | < 1 | CC(=O)N[C@@H](CNC(=O)c1cc(NC(=O)c2nc(NC(=O)c3nccn3C)cn2C)cn1C)CC(=O)Nc1cc(C(=O)Nc2cc(C(=O)Nc3cc(C(=O)NCCC(=O)NCCCN(C)C)n(C)c3)n(C)c2)n(C)c1 | 
14 | 9.2 | 2.1 ×10⁸ /M | 2 ×10⁸ /M | < 1 | < 1 | CN(C)CCCNC(=O)CCNC(=O)c1cc(NC(=O)c2cc(NC(=O)c3cc(NC(=O)CCCNC(=O)c4cc(NC(=O)c5nc(NC(=O)c6nccn6C)cn5C)cn4C)cn3C)cn2C)cn1C | 
15 | 10 |  |  |  |  | CN(C)CCCNC(=O)CCNC(=O)c1cc(NC(=O)c2cc(NC(=O)c3cc(NC(=O)[C@H](O)CCNC(=O)c4cc(NC(=O)c5nc(NC(=O)c6nccn6C)cn5C)cn4C)cn3C)cn2C)cn1C | 
16 | 14.9 | 3.3 ×10⁹ /M | 1.8 ×10⁹ /M | 5 | < 1 | CN(C)CCCNC(=O)CCNC(=O)c1cc(NC(=O)c2cc(NC(=O)c3cc(NC(=O)C[C@@H](N)CNC(=O)c4cc(NC(=O)c5nc(NC(=O)c6nccn6C)cn5C)cn4C)cn3C)cn2C)cn1C | 
